Here are results for 16 compounds from ChEMBL document CHEMBL1122886, “Nucleoside conjugates. 6. Synthesis and comparison of antitumor activity of 1-beta-D-arabinofuranosylcytosine conjugates of corticosteroids and selected lipophilic alcohols” (1985).

Each structure is given as a SMILES string.

Assay [1] deals with L1210. Put plainly: In vitro cytotoxicity with cleavage by phosphodiesterase-I concentration for 50% loss of viability was determined at 72 hours. Type of assay: functional. The following applies: Mus musculus, L1210, 72 h; read-out: ED50 (the source's name).
Assay [2] concerns L1210. Put plainly: Percent hydrolysis by phosphodiesterase I at 24-h incubation after 30-minutes incubation. Type of assay: functional, Mus musculus.
The species entered for assay [3] is Mus musculus. The assay is described as follows: Dose producing greatest increase in life span of mice bearing lymphoid leukemia, treatment schedule is 1-5 qd. The format is functional. Put shortly:
(§1)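 C3D2F1/J mice (C3H/HEJ female × DBA/2J male), groups of six, av wt 25 g, inoculated ip with 1 × 10^6 L1210 cells. Daily ip treatment (qd 1-5 or qd 1-9) started 24 h after inoculation, over a wide dose range. Mice observed daily until death or 45 days. ILS = (T/C − 1) × 100. Active range is doses giving ILS ≥25%; optimum dose gives the greatest ILS.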

For assay [4], the species on record is Mus musculus. The assay is described as follows: Weight change observed on day 8 in mice bearing lymphoid leukemia, treatment schedule is 1-5 qd. The format is functional. Put shortly: (§2)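 C3D2F1/J mice (C3H/HEJ female × DBA/2J male), groups of six, average weight 25 g, were inoculated ip with 1 × 10^6 L1210 cells. Ip treatment began 24 h after inoculation, daily on days 1-5 or 1-9, over a wide dose range. Mice were observed daily until death or 45 days. Body-weight change was recorded, and ILS was calculated as (T/C − 1) × 100.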

Assay [5] is filed under the species Mus musculus. Put plainly: Number of animals survived after 30-days in mice bearing lymphoid leukemia, treatment schedule is 1-5 qd. The format is functional. Put shortly: as §1
Assay [6] is filed under the species Mus musculus. The assay is described as follows: Percent increase in life span in mice bearing lymphoid leukemia, treatment schedule is 1-5 qd. The format is functional. Put shortly:
as §1

Assay [7] has as its system Mus musculus. Put plainly: In Vivo Antitumor activity against intraperitoneally inoculated L1210 Lymphoid leukemic mice. Number of animals survived after 30-days. Treatment schedule is 1-9 qd. Type of assay: functional. The essentials: as §1
Assay [8] has as its system Mus musculus. Put plainly: In vivo antitumor activity against intraperitoneally inoculated L1210 Lymphoid leukemic mice (Dose producing greatest increase in life span, treatment schedule is 1- 9 qd). The format is functional. Put shortly:
as §1

For assay [9], the system named is Mus musculus. The assay is described as follows: In Vivo Antitumor activity against intraperitoneally inoculated L1210 Lymphoid leukemic mice. Percent increase in life span. Treatment schedule is 1-9 qd. Type of assay: functional. The essentials: as §1
Assay [10] relates to Mus musculus. Put plainly: Dose producing greatest increase in life span >/=25% in mice bearing lymphoid leukemia, treatment schedule is 1-9 qd; 40-80 [mg(umol)/kg] /day. The format is functional. Put shortly: as §1
The test system of assay [11] is Mus musculus. The assay is described as follows: Dose producing greatest increase in life span >/=25% in mice bearing lymphoid leukemia, treatment schedule is 1-5 qd; 20-80 [mg(umol)/kg] /day. The format is functional. The essentials: as §1
Assay [12] concerns Mus musculus. Put plainly: In vivo antitumor activity against intraperitoneally inoculated L1210 lymphoid leukemic mice (Weight change observed on day 8.Treatment schedule is 1-9 qd). Type of assay: functional. Put shortly: as §2
Assay [13] concerns Mus musculus. Put plainly: Dose producing greatest increase in life span >/=25% in mice bearing lymphoid leukemia, treatment schedule is 1-5 qd; 20-60 [mg(umol)/kg] /day. Type of assay: functional. Put shortly: as §1
The species named for assay [14] is Mus musculus. The assay is described as follows: Percent increase in life span in mice bearing lymphoid leukemia, treatment schedule is 1-9 qd. The format is functional. Put shortly:
as §1

The species named for assay [15] is Mus musculus. The assay is described as follows: Number of animals survived after 30-days in mice bearing lymphoid leukemia, treatment schedule is 1-9 qd. The format is functional. Put shortly:
as §1

Assay [16] relates to Mus musculus. The assay is described as follows: Dose producing greatest increase in life span >/=25% in mice bearing lymphoid leukemia, treatment schedule is 1-5 qd; 5-80 [mg(umol)/kg] /day. Type of assay: functional. The essentials: as §1
The subject of assay [17] is Mus musculus. The assay is described as follows: Dose producing greatest increase in life span >/=25% in mice bearing lymphoid leukemia, treatment schedule is 1-9 qd; 5-20 [mg(umol)/kg] /day. The format is functional. Put shortly: as §1
Assay [18] concerns Mus musculus. Put plainly: Dose producing greatest increase in life span >/=25% in mice bearing lymphoid leukemia, treatment schedule is 1-5 qd; 40-60 [mg(umol)/kg] /day. Type of assay: functional. Put shortly: as §1

As to `Nc1ccn(C2O[C@H](COP(=O)(O)OCCCl)[C@@H](O)[C@@H]2O)c(=O)n1` (stereo partly drawn), the EC50 in the assay on L1210 [1] came out at 3130 nM. Moreover, the Hydrolysis in the assay on L1210 [2] was determined as 2%.

In turn, `CC12CCC(=O)C=C1CCC1C2CCC2(C)C1CC[C@@H]2C(=O)COP(=O)(O)OP(=O)(O)OC[C@H]1OC(n2ccc(N)nc2=O)[C@@H](O)[C@@H]1O` (stereo partly drawn) displayed an Optimal dose in the assay listed under Mus musculus [3] of 20 mg/kg/day. In addition, the EC50 in the assay with L1210 [1] was found to be 160 nM. The Weight change in the assay listed under Mus musculus [4] was -3.73 g mouse-1 on day 8. This compound yielded a Hydrolysis in the assay with L1210 [2] of 100%. The compound also came in with a 30 day survivors in the assay listed under Mus musculus [5] of 0. The ILS in the assay filed under Mus musculus [6] is 22%.

Consider `CC12CCC(=O)C=C1CCC1C2C(O)CC2(C)C1CC[C@@H]2C(=O)COP(=O)(O)OP(=O)(O)OC[C@H]1OC(n2ccc(N)nc2=O)[C@@H](O)[C@@H]1O` (stereo partly drawn), for which the 30 day survivors was 2 in the assay on Mus musculus [7] and 0 in the assay filed under Mus musculus [5]. Moreover, the values for the Optimal dose in the assay filed under Mus musculus [3] and in the assay on Mus musculus [8] were 60 mg/kg/day and 80 mg/kg/day, respectively. The EC50 with L1210 [1] worked out at 90 nM. The Weight change in the assay listed under Mus musculus [4] is on record as -0.45 g mouse-1 on day 8; in the assay on Mus musculus [12] it was -1.95 g mouse-1 on day 8. The compound further yielded a Hydrolysis in the assay on L1210 [2] of 100%. Also, the values for the ILS in the assay on Mus musculus [9] and in the assay filed under Mus musculus [6] were 152% and 95%, respectively. The Active dose range with Mus musculus [10] worked out at 40 mg/kg/day; with Mus musculus [11], 20 mg/kg/day.

With `CC12CC(O)C3C4C=CC(=O)C=C4CCC3C1CC[C@]2(O)C(=O)COP(=O)(O)OP(=O)(O)OC[C@H]1OC(n2ccc(N)nc2=O)[C@@H](O)[C@@H]1O` (stereo partly drawn), in the assay filed under Mus musculus [6], the ILS is 116%.

On to `Nc1ccn([C@@H]2O[C@H](COP(=O)(O)O)[C@@H](O)[C@H]2O)c(=O)n1`, for which, in the assay on L1210 [1], the EC50 came to 50 nM.

On to `CC12CCC(=O)C=C1CCC1C2C(O)CC2(C)C1CC[C@]2(O)C(=O)COP(=O)(O)OP(=O)(O)OC[C@H]1OC(n2ccc(N)nc2=O)[C@@H](O)[C@@H]1O` (stereo partly drawn), for which the ILS in the assay listed under Mus musculus [6] is 86%.

In the assay filed under Mus musculus [3], `CC12CCC(=O)C=C1CCC1C2CCC2(C)C1CC[C@]2(O)C(=O)COP(=O)(O)OP(=O)(O)OC[C@H]1OC(n2ccc(N)nc2=O)[C@@H](O)[C@@H]1O` (stereo partly drawn) showed an Optimal dose of 60 mg/kg/day. Further, the EC50 in the assay with L1210 [1] was determined as 20 nM. Further, in the assay listed under Mus musculus [4], the Weight change is -2.15 g mouse-1 on day 8. For the same compound, the Hydrolysis in the assay with L1210 [2] is listed as 100%. The Active dose range with Mus musculus [13] stood at 20 mg/kg/day. The compound further displayed a 30 day survivors in the assay filed under Mus musculus [5] of 0. Besides, in the assay listed under Mus musculus [6], the ILS came out at 33%.

Take `Nc1ccn(C2O[C@H](COP(=O)(O)OCC34CC5CC(CC(C5)C3)C4)[C@@H](O)[C@@H]2O)c(=O)n1` (stereo partly drawn): the EC50 in the assay on L1210 [1] turned out to be 1250 nM. This compound yielded a Hydrolysis in the assay on L1210 [2] of 9%.

Take `Nc1ccn(C2O[C@H](COP(=O)(O)OCC3CCCCC3)[C@@H](O)[C@@H]2O)c(=O)n1` (stereo partly drawn): the Optimal dose in the assay listed under Mus musculus [3] stood at 40 mg/kg/day. Besides, in the assay with L1210 [1], the EC50 came to 7000 nM. The same compound gave a Weight change in the assay filed under Mus musculus [4] of -0.67 g mouse-1 on day 8. In the assay on L1210 [2], this compound showed a Hydrolysis of 0%. This compound registered a 30 day survivors in the assay listed under Mus musculus [5] of 0. In addition, the ILS in the assay listed under Mus musculus [6] was -5%.

For `Nc1ccn([C@@H]2O[C@H](CO)[C@@H](O)[C@@H]2O)c(=O)n1` [CYTARABINE], the results for the ILS in the assay filed under Mus musculus [14] and in the assay filed under Mus musculus [6] were 138% and 63%, respectively. Also, the Optimal dose in the assay filed under Mus musculus [3] and in the assay on Mus musculus [8] was 9.2 mg/kg/day each time. Moreover, the 30 day survivors in the assay listed under Mus musculus [15] and in the assay filed under Mus musculus [5] was 1 throughout. The EC50 in the assay with L1210 [1] was determined as 190 nM. Besides, the results for the Weight change in the assay filed under Mus musculus [4] and with Mus musculus [12] were -2.66 g mouse-1 on day 8 and -4.56 g mouse-1 on day 8, respectively. In addition, the Active dose range in the assay with Mus musculus [16] and in the assay on Mus musculus [17] was 5 mg/kg/day in each case.

Turning to `Nc1ccn(C2O[C@H](COP(=O)(O)OP(=O)(O)OCC3CCCCC3)[C@@H](O)[C@@H]2O)c(=O)n1` (stereo partly drawn), the EC50 in the assay with L1210 [1] stood at 5600 nM. For the same compound, in the assay on L1210 [2], the Hydrolysis was 80%.

In the assay filed under Mus musculus [3], `CCCCCCCCCCCCCCCCOP(=O)(O)OC[C@H]1O[C@@H](n2ccc(N)nc2=O)[C@@H](O)[C@@H]1O` returned an Optimal dose of 20 mg/kg/day. Besides, in the assay with L1210 [1], the EC50 was determined as 16500 nM. Further, the Weight change in the assay filed under Mus musculus [4] was -4.75 g mouse-1 on day 8. Further, in the assay with L1210 [2], the Hydrolysis is 0%. Moreover, in the assay listed under Mus musculus [5], the No. of survivors is on record as 0. Also, in the assay listed under Mus musculus [6], the ILS is -22%.

Consider `CCCCCCCCCCCCCCCCOP(=O)(O)OP(=O)(O)OC[C@H]1OC(n2ccc(N)nc2=O)[C@@H](O)[C@@H]1O` (stereo partly drawn), for which the Optimal dose in the assay filed under Mus musculus [3] came out at 40 mg/kg/day. The EC50 with L1210 [1] amounted to 4300 nM. For the same compound, the Weight change in the assay listed under Mus musculus [4] stood at 2.92 g mouse-1 on day 8. In the assay with L1210 [2], this compound yielded a Hydrolysis of 80%. Besides, the Active dose range with Mus musculus [13] was determined as 20 mg/kg/day. The 30 day survivors in the assay listed under Mus musculus [5] is 0. In addition, the ILS in the assay listed under Mus musculus [6] was 38%.

`CC12CCC(=O)C=C1CCC1C2C(=O)CC2(C)C1CC[C@]2(O)C(=O)COP(=O)(O)OP(=O)(O)OC[C@H]1OC(n2ccc(N)nc2=O)[C@@H](O)[C@@H]1O` (stereo partly drawn) returned an Optimal dose in the assay filed under Mus musculus [3] of 40 mg/kg/day. Also, in the assay with L1210 [1], the EC50 was 80 nM. The compound also showed an Active dose range in the assay with Mus musculus [18] of 40 mg/kg/day. The compound also gave a Weight change in the assay filed under Mus musculus [4] of -0.78 g mouse-1 on day 8. In addition, the Hydrolysis with L1210 [2] came to 100%. Moreover, in the assay filed under Mus musculus [5], the 30 day survivors amounted to 0. Besides, in the assay listed under Mus musculus [6], the ILS came to 36%.

On to `C[C@]12C[C@H](O)[C@H]3[C@@H](CCC4=CC(=O)CC[C@@]43C)[C@@H]1CC[C@@H]2C(=O)COP(=O)(O)O.Nc1ccn([C@@H]2O[C@H](COP(=O)(O)O)[C@@H](O)[C@@H]2O)c(=O)n1`, for which, in the assay on L1210 [1], the EC50 stood at 80 nM.

In the assay listed under Mus musculus [3], `Nc1ccn([C@@H]2O[C@H](COP(=O)(O)OCCC34CC5CC(CC(C5)C3)C4)[C@@H](O)[C@@H]2O)c(=O)n1` had an Optimal dose of 40 mg/kg/day. Further, the EC50 with L1210 [1] worked out at 310 nM. In addition, the Weight change in the assay listed under Mus musculus [4] is 0.87 g mouse-1 on day 8. For the same compound, the Hydrolysis in the assay on L1210 [2] is recorded as 25%. In the assay listed under Mus musculus [5], the 30 day survivors was found to be 0. Besides, in the assay listed under Mus musculus [6], the ILS is 18%.
